≈ marks a conversion by molar mass, not a printed value. Calls of active or inactive are those of the source. The calls are words filed in the database; no cut-off is given here.
What was measured:
[1] = tested on: Mycobacterium tuberculosis; test: Induction of resistance development in Mycobacterium tuberculosis mc2 6230 harbouring pMV261 plasmid overexpressing inhA assessed as fold increase in MIC measured after 7 days by 7H10 agar based dilution method; assay type: functional; conditions: time 7 day
[2] = tested on: Mycobacterium tuberculosis; test: Antimycobacterial activity against Mycobacterium tuberculosis mc2 6230 harbouring pMV261 plasmid overexpressing inhA assessed as inhibition of bacterial growth measured after 7 days by 7H9 broth based dilution method; assay type: functional; conditions: mc2 6230, 168 h, time 7 day
[3] = tested on: Mycobacterium tuberculosis; test: Induction of resistance development in Mycobacterium tuberculosis mc2 6230 harbouring pMV261 plasmid overexpressing inhA assessed as fold increase in MIC measured after 7 days by 7H9 broth based dilution method; assay type: functional; conditions: time 7 day
[4] = tested on: Mycobacterium tuberculosis; test: Antimycobacterial activity against Mycobacterium tuberculosis mc2 6230 harbouring pMV261 plasmid overexpressing inhA assessed as inhibition of bacterial growth measured after 7 days by 7H10 agar based dilution method; assay type: functional; conditions: mc2 6230, 168 h, time 7 day
[5] = tested on: Mycobacterium tuberculosis; test: Inhibition of mycolic acid biosynthesis in Mycobacterium tuberculosis mc2 6230 harbouring pMV261 plasmid overexpressing inhA assessed as decrease in methoxy-mycolic acid at 1.25 ug/ml incubated for 15 mins followed by 14C-labeled acetate addition measured after 7 hrs by TLC analysis; assay type: functional, organism-based; conditions: dose 1.25 µg/ml, time 435.0 min
Method in brief: (§1)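 mc²6230 carrying pMV261-inhA, treated for 15 hrs at 37 °C with agitation in 7H9/OADC/tyloxapol/pantothenate. Then labelled with 1 μCi/mL [¹⁴C]acetate for 7 hrs. Mycolic acid methyl esters extracted, 50,000 cpm resolved by TLC (hexane/ethyl acetate 19/1, 2 runs) and exposed overnight.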

[6] = tested on: Mycobacterium tuberculosis; test: Induction of resistance development in Mycobacterium tuberculosis harbouring katG F594C mutant assessed as resistance frequency at 5 times of MIC by visual analysis; assay type: functional
[7] = tested on: Mycobacterium tuberculosis; test: Inhibition of mycolic acid biosynthesis in Mycobacterium tuberculosis mc2 6230 harbouring pMV261 plasmid overexpressing inhA assessed as decrease in keto-mycolic acid at 1.25 ug/ml incubated for 15 mins followed by 14C-labeled acetate addition measured after 7 hrs by TLC analysis; assay type: functional, organism-based; conditions: dose 1.25 µg/ml, time 435.0 min; method in brief: as §1
[8] = tested on: Mycobacterium tuberculosis; test: Induction of resistance development in Mycobacterium tuberculosis harbouring katG 186 del mutant assessed as resistance frequency at 20 times of MIC by visual analysis; assay type: functional
[9] = tested on: Mycobacterium tuberculosis; test: Inhibition of mycolic acid biosynthesis in Mycobacterium tuberculosis mc2 6230 harbouring pMV261 plasmid overexpressing inhA assessed as decrease in alpha-mycolic acid at 1.25 ug/ml incubated for 15 mins followed by 14C-labeled acetate addition measured after 7 hrs by TLC analysis; assay type: functional, organism-based; conditions: dose 1.25 µg/ml, time 435.0 min; method in brief: as §1
[10] = tested on: Mycobacterium tuberculosis; test: Induction of resistance development in Mycobacterium tuberculosis harbouring katG amino acid change at stop codon mutant assessed as resistance frequency at 5 times of MIC by visual analysis; assay type: functional
[11] = tested on: Mycobacterium tuberculosis; test: Induction of resistance development in Mycobacterium tuberculosis harbouring katG G495D mutant assessed as resistance frequency at 20 times of MIC by visual analysis; assay type: functional
[12] = tested on: Mycobacterium tuberculosis; test: Induction of resistance development in Mycobacterium tuberculosis harbouring katG W161R mutant assessed as resistance frequency at 5 times of MIC by visual analysis; assay type: functional

O=C(N/N=C/c1ccc(OCc2cn(-c3ccnc4cc(Cl)ccc34)nn2)cc1)c1ccncc1 was tested, and the “fold change (FC)” value [1] was 25, the MIC [2] was greater than 200 µg/mL and the “fold change (FC)” value [3] was 25. It also gave an MIC [4] of 6.25 µg/mL (≈ 12.9 µM).

For O=C(N/N=C/c1ccccc1-n1cc(CN2CCN(c3ccnc4cc(Cl)ccc34)CC2)nn1)c1ccncc1, the “fold change (FC)” value [1] was 25, the inhibition [5] was “inactive” and the MIC [2] was 6.25 µg/mL (≈ 11.3 µM). For the same compound, the “fold change (FC)” value [3] was 25, the MIC [4] was 6.25 µg/mL (≈ 11.3 µM) and the Activity [6] was 1.8 10^-6No_unit. For the same compound, the inhibition [7] was “inactive”, the Activity [8] was 7.1 10^-7No_unit and the inhibition [9] was “inactive”.

With NNC(=O)c1ccncc1 [ISONIAZID] the “fold change (FC)” value [1] was 20, the MIC [2] was 1 µg/mL (≈ 7.29 µM) and the “fold change (FC)” value [3] was 20. It also gave an MIC [4] of 1 µg/mL (≈ 7.29 µM).

With COc1cc(/C=N/NC(=O)c2ccncc2)ccc1OCc1cn(CCNc2ccnc3cc(Cl)ccc23)nn1 the “fold change (FC)” value [1] was 25, the MIC [2] was 25 µg/mL (≈ 44.9 µM) and the “fold change (FC)” value [3] was 25. For the same compound, the MIC [4] was 12.5 µg/mL (≈ 22.4 µM).

For O=C(N/N=C/c1ccc(OCc2cn(CCCNc3ccnc4cc(Cl)ccc34)nn2)cc1)c1ccncc1, the Activity [10] was 1.52 10^-6No_unit, the “fold change (FC)” value [1] was 25 and the MIC [2] was 12.5 µg/mL (≈ 23.1 µM). For the same compound, the “fold change (FC)” value [3] was 25, the MIC [4] was 6.25 µg/mL (≈ 11.6 µM) and the Activity [11] was 5 10^-7No_unit.

In the case of COc1cc(/C=N/NC(=O)c2ccncc2)ccc1OCc1cn(CCCNc2ccnc3cc(Cl)ccc23)nn1, the “fold change (FC)” value [1] is reported as 25, the Activity [12] is reported as 1.16 10^-6No_unit and the MIC [2] is reported as 25 µg/mL (≈ 43.8 µM). The “fold change (FC)” value [3] was 25 and the MIC [4] was 6.25 µg/mL (≈ 10.9 µM).

COc1cc(/C=N/NC(=O)c2ccncc2)ccc1OCc1cn(-c2ccnc3cc(Cl)ccc23)nn1 was tested, and the “fold change (FC)” value [1] was 25, the MIC [2] was 50 µg/mL (≈ 97.3 µM) and the “fold change (FC)” value [3] was 25. It also gave an MIC [4] of 12.5 µg/mL (≈ 24.3 µM).

With O=C(N/N=C/c1ccc(OCc2cn(CCNc3ccnc4cc(Cl)ccc34)nn2)cc1)c1ccncc1 the “fold change (FC)” value [1] was 25, the MIC [2] was 12.5 µg/mL (≈ 23.7 µM) and the “fold change (FC)” value [3] was 25. For the same compound, the MIC [4] was 6.25 µg/mL (≈ 11.9 µM).
